Results on one compound are retold here after ChEMBL document CHEMBL4819034, “Tricyclic-Carbocyclic RORγt Inverse Agonists-Discovery of BMS-986313” (J Med Chem, 2021).

A word on the inhibition in vivo: it is the drop in the measured response relative to a control, in per cent. Broadly, the clearance is a measure of how efficiently the substance is removed, as volume per time. The term IC50 denotes the concentration that gives 50% inhibition. The term Cmax denotes the maximum level reached in the sampled fluid or tissue. Usually EC50 stands for the concentration giving half of the maximal effect. By AUC(0-t) is commonly meant exposure summed from dosing to a finite time, without extrapolation to infinity. By bioavailability is commonly meant the share of a dose that reaches the circulation, judged against a reference dose that is usually intravenous.

The test system of data set [1] is Mus musculus. Kind of data set: Protection against recombinant human IL23-induced acanthosis C57BL/6 mouse model assessed as inhibition of ear thickening at 15 mg/kg, po BID for 10 days and measured every other day relative to control. Format: functional. The note with it: C57BL/6, po, 240 h, time 10 day. The method in brief:
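IL-23 ear-injection acanthosis model in C57BL/6 mice with BID oral dosing. Ear thickness % change was recorded every other day, before each next injection, from a day 0 baseline. Inhibition of ear thickening was calculated against the placebo arm from the area under the curve over the study duration.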

Data set [2] is described as follows: Clearance in cynomolgus monkey at 1 mg/kg, iv. Format: ADME, organism-based, Macaca fascicularis. The note with it: in vivo. In a few lines: (§1)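 Single-dose PK, IV and PO. Doses: mouse and rat 2 mg/kg IV / 4 mg/kg PO; dog and cyno 1 mg/kg IV, with 1 or 2 mg/kg PO.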
Data set [3] deals with Mus musculus. Description: Protection against imiquimod-induced C57BL/6 mouse model of psoriasis assessed as change in skin thickness at 5 mg/kg, po BID for 7 days and measured every day for 8 days relative to control. Format: functional. The note with it: time 7 day.
Data set [4] addresses T1, Cytochrome P450 1A2 (Homo sapiens, UniProt P05177).
T1 sequence (P05177 whole entry): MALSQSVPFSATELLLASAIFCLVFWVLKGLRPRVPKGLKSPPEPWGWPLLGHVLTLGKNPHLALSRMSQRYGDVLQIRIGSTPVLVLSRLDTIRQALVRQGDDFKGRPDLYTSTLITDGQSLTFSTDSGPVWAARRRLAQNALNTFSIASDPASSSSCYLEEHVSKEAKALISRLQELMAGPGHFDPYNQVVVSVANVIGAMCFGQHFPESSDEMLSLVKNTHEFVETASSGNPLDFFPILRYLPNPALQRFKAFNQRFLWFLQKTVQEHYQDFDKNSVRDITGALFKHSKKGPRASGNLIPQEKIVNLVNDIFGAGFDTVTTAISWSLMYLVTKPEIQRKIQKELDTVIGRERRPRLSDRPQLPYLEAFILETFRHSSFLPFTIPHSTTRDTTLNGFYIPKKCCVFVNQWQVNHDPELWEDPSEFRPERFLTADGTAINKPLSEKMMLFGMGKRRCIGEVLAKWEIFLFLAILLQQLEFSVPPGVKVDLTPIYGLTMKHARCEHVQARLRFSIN
Kind of data set: Inhibition of CYP1A2 (unknown origin). Format: ADME.

A short description of data set [5]: Permeability across apical to basolateral membrane in human Caco-2 cells. Format: ADME, cell-based. The note with it: read-out: permeability. The method in brief: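 Caco-2 monolayer permeability, apical-to-basolateral direction (Pc, nm/s). An efflux ratio is also reported.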
The test system of data set [6] is Mus musculus. Kind of data set: Protection against imiquimod-induced C57BL/6 mouse model of psoriasis assessed as inhibition of skin thickening at 10 mg/kg, po BID for 7 days and measured every day for 8 days relative to control. Format: functional. The note with it: C57BL/6, po, 168 h, time 7 day.
Data set [7] in a line: Cmax in cynomolgus monkey at 2 mg/kg, po. The note with it: in vivo. Format: ADME, organism-based, Macaca fascicularis. Also noted: route oral, dose 2 mg/kg. The method in brief: as §1
Data set [8] concerns the target T2, Oxysterols receptor LXR-beta (Homo sapiens, UniProt P55055).
T2 sequence (P55055 whole entry): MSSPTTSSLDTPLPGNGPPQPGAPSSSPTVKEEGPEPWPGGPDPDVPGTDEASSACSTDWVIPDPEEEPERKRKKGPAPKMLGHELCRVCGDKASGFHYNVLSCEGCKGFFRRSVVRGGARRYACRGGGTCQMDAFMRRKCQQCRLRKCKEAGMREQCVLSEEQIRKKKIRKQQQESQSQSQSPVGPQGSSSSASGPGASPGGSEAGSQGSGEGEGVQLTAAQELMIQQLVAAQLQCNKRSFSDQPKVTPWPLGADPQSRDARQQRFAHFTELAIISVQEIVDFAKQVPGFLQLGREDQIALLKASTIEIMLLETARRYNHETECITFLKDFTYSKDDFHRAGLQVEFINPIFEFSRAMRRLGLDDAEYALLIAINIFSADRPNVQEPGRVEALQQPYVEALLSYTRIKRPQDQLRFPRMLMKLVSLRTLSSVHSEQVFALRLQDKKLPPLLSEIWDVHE
Description: Inverse agonist activity at LXRbeta (unknown origin).

Data set [9] can be described thus: AUC (0 to 24 hrs) in cynomolgus monkey at 2 mg/kg, po. Also noted: time < 24 hr, route oral, dose 2 mg/kg. The note with it: in vivo. Format: ADME, organism-based, Macaca fascicularis.
Data set [10] relates to Mus musculus. Description: Protection against recombinant human IL23-induced acanthosis C57BL/6 mouse model assessed as reduction in IL-17A mRNA levels at 6 mg/kg, po BID BID for 10 days by qRT-PCR analysis relative to control. Format: functional. Also noted: scale not given: the % may be the effect or the level left. The note with it: time 10 day. The method in brief: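 In the IL-23 ear-injection model in C57BL/6 mice with BID oral dosing, ear tissue was collected from all animals at study end on day 10. IL-17A and IL-17F mRNA expression was quantified by qPCR and compared with the placebo arm.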
In general terms: Quantitative PCR measures a nucleic acid by following its amplification.

Data set [11] in a line: Oral bioavailability in cynomolgus monkey at 2 mg/kg. Format: ADME, organism-based, Macaca fascicularis. The note with it: in vivo. The method in brief: as §1
A short description of data set [12]: Volume of distribution at steady state in rat at 2 mg/kg, iv. Format: ADME, organism-based. The note with it: in vivo, read-out: Vdss. In a few lines:
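Single intravenous dose: mouse and rat 2 mg/kg, dog and cynomolgus 1 mg/kg. Steady-state volume of distribution was derived from the IV arm. Values are means from three or more animals.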

Data set [13] has as its target T3, Nuclear receptor ROR-beta (Homo sapiens, UniProt Q92753).
T3 sequence (Q92753 whole entry): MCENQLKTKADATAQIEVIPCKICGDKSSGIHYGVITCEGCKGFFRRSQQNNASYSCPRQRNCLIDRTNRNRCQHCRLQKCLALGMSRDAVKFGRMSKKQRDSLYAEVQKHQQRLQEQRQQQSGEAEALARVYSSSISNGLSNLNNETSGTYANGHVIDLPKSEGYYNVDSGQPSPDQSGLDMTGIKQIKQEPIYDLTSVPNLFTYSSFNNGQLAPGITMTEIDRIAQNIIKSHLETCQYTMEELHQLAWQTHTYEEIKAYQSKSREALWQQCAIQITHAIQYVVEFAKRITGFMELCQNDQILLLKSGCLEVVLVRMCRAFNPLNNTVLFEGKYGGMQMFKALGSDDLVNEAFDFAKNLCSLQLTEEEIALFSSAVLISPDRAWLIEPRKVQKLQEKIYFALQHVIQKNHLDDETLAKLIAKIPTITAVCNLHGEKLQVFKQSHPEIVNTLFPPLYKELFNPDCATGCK
Kind of data set: Inverse agonist activity at Gal4-fused RORbeta (unknown origin).

For data set [14], the system named is Mus musculus. Description: Protection against imiquimod-induced C57BL/6 mouse model of psoriasis assessed as inhibition of skin thickening at 5 mg/kg, po BID for 7 days and measured every day for 8 days relative to control. Format: functional. The note with it: C57BL/6, po, 168 h, time 7 day.

`CC(C)(O)C(=O)N[C@@H]1CC[C@@]2(S(=O)(=O)c3ccc(F)cc3)c3ccc(C(F)(C(F)(F)F)C(F)(F)F)cc3CC[C@@H]12`: the inhibition in vivo at 15 mg/kg in data set [1] stood at 66.8%. For the same compound, the clearance in [2] was determined as 2.7 mL/min/kg. In addition, the values for the Activity in [3] and in data set [10] were 67.2% and 64.9%, respectively. This compound showed an IC50 in data set [4] of 20 µM. For the same compound, the Papp A→B in data set [5] was determined as 10.6 ×10⁻⁶ cm/s. For the same compound, the inhibition in vivo at 10 mg/kg in data set [6] amounted to 39.6%. The same compound showed a maximum concentration (Cmax) in data set [7] of 1100 nM. The figures for the EC50 in data set [8] and in data set [13] were > 5 µM and > 10 µM, respectively. In data set [9], this compound displayed an AUC(0-t) at 24 h of 18 µM·h. In data set [11], the bioavailability came to 75%. Besides, the Vd in [12] turned out to be 2.9 L/kg. Moreover, the inhibition in vivo at 5 mg/kg in data set [14] was 13.7%.
